Reference: ChEMBL document CHEMBL4393661, “PRODRUGS FOR NITROREDUCTASE BASED CANCER THERAPY- 2: Novel amide/Ntr combinations targeting PC3 cancer cells” (Eur J Med Chem, 2019)

Legend:
Putative nitroreductase [1] = target: T1, Putative nitroreductase (Staphylococcus saprophyticus subsp. saprophyticus (strain ATCC 15305 / DSM20229 / NCIMB 8711 / NCTC 7292 / S-41), UniProt Q4A0P1); assay: Substrate activity at Staphylococcus saprophyticus nitroreductase expressed in Escherichia coli assessed as retention time […] at 100 uM by HPLC analysis (0 to 5 mins at 20 % ACN, 15 to 22 min at 80% ACN, 27-32 AT 20% ACN); assay type: ADME
T1 sequence (Q4A0P1 whole entry): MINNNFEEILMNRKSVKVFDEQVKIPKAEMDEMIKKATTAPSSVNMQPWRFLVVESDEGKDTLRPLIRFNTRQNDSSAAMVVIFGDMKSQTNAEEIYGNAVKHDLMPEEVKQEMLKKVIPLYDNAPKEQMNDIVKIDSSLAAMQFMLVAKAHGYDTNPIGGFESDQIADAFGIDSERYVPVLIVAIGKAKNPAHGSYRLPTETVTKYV

[2] = target: T2, Staphylococcus saprophyticus nitroreductase (Staphylococcus saprophyticus subsp. saprophyticus (strain ATCC 15305 / DSM20229 / NCIMB 8711 / NCTC 7292 / S-41), UniProt Q4A0P1); assay: Substrate activity at Staphylococcus saprophyticus nitroreductase expressed in Escherichia coli assessed as half life […] at 100 uM by HPLC analysis (0 to 5 mins at 20 % ACN, 15 to 22 min at 80% ACN, 27-32 AT 20% ACN); assay type: ADME
T2 sequence (Q4A0P1 whole entry): T1 sequence (Q4A0P1 whole entry)

PC-3 [3] = assay: Cytotoxicity in human PC3 cells assessed as reduction in cell viability at 180 nM measured after 48 hrs by SRB assay; assay type: cell-based; conditions: pc-3, 48 h, 0.18 µM
Outline: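 They were exposed for 48 h to prodrug alone at 180 nM final, without enzyme or NADH, with 25 mM Tris-HCl as vehicle control. Cells were fixed with 12.5% TCA for 1 h at 4 °C, stained with 0.4% SRB and read at 492 nm as % cell survival, in triplicate.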

PC-3 [4] = assay: Cytotoxicity against human PC3 cells assessed as reduction in cell viability measured after 48 hrs in presence of Staphylococcus saprophyticus nitroreductase and NADH by SRB assay; assay type: cell-based; conditions: PC-3, 48 h
Outline: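 Prodrug at 180, 18 or 1.8 nM was premixed with Ssap-NtrB (31 µg/mL final) and NADH (600 µM final; 900 µM for CB1954) in 25 mM Tris-HCl pH 7.5, then added for 48 h under aerobic conditions. Cells were fixed with 12.5% TCA, stained with SRB and read at 492 nm, in triplicate.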

[5] = Cytotoxicity against human Hep3B cells assessed as cell viability at 9 to 150 uM measured after 48 hrs by MTT assay relative to control; assay type: cell-based, Hep 3B2; conditions: read-out: Activity
Outline: (§1)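 Hep3B and HUVEC cells were grown in high-glucose medium with 10% heat-inactivated FBS and 2 mM glutamine at 37 °C in 5% CO2. Cells were seeded at 5x10^4 per well and left 24 h to attach. They were then exposed for 48 h to 150, 75, 39, 19 and 9 µM, with 1% DMSO as vehicle control. Viability was read by MTT at 550 nm as (OD sample/OD control)×100.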

[6] = Cytotoxicity against human HUVEC cells assessed as cell viability at 9 to 150 uM measured after 48 hrs by MTT assay relative to control; assay type: cell-based; conditions: read-out: Activity; outline: as §1
[7] = Cytotoxicity against human PC3 cells assessed as cell viability at 9 to 150 uM measured after 48 hrs by MTT assay relative to control; assay type: cell-based, PC-3; conditions: read-out: Activity
Outline: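 They were treated for 48 h at 9, 18, 39, 78 and 150 µM, with 1% DMSO as vehicle control. Viability was read by MTT at 550 nm.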

Putative nitroreductase [8] = target: T1, Putative nitroreductase; assay: Substrate activity at Staphylococcus saprophyticus nitroreductase expressed in Escherichia coli assessed as retention time in the presence of NADPH at 100 uM by HPLC analysis (0 to 5 mins at 20% ACN, 25 to 35 min at 80% ACN, 40 to 45 min at 20% ACN); assay type: ADME
[9] = target: T2, Staphylococcus saprophyticus nitroreductase; assay: Substrate activity at Staphylococcus saprophyticus nitroreductase expressed in Escherichia coli assessed as half life […] at 100 uM by HPLC analysis (0 to 5 mins at 20% ACN, 25 to 35 min at 80% ACN, 40 to 45 min at 20% ACN); assay type: ADME
[10] = Solubility of the compound in 15% DMSO; assay type: physicochemical
Hep 3B2 = assay: Cytotoxicity against human Hep3B cells assessed as reduction in cell viability measured after 48 hrs by MTT assay; assay type: cell-based; outline: as §1
Putative nitroreductase [11] = target: T1, Putative nitroreductase; assay: Substrate activity at Staphylococcus saprophyticus nitroreductase expressed in Escherichia coli assessed as retention time […] at 111 uM by HPLC analysis (0 to 5 mins at 20 % ACN, 15 to 22 min at 80% ACN, 27-32 AT 20% ACN); assay type: ADME
Putative nitroreductase [12] = target: T1, Putative nitroreductase; assay: Substrate activity at Staphylococcus saprophyticus nitroreductase expressed in Escherichia coli assessed as retention time in the presence of NADPH at 111 uM by HPLC analysis (0 to 5 mins at 20% ACN, 25 to 35 min at 80% ACN, 40 to 45 min at 20% ACN); assay type: ADME
[13] = target: T2, Staphylococcus saprophyticus nitroreductase; assay: Substrate activity at Staphylococcus saprophyticus nitroreductase expressed in Escherichia coli assessed as half life in the presence of NADPH at 111 uM by HPLC analysis (0 to 5 mins at 20% ACN, 25 to 35 min at 80% ACN, 40 to 45 min at 20% ACN); assay type: ADME

Row | SMILES | Retention_time (Putative nitroreductase [1]) [min] | half-life [2] [min] | Activity (PC-3 [3]) | IC50 (PC-3 [4]) [nM] | viability at 48 h, up to 150 µM [5] [%] | viability at 48 h, up to 150 µM [6] [%] | viability at 48 h, up to 150 µM [7] [%] | Retention time (Putative nitroreductase [1]) [min] | Retention time (Putative nitroreductase [8]) [min] | half-life at 100 µM [9] [min] | solubility [10] | Retention_time (Putative nitroreductase [8]) [min] | IC50 (Hep 3B2) [µM] | Retention_time (Putative nitroreductase [11]) [min] | Retention_time (Putative nitroreductase [12]) [min] | half-life [13] [min]
1 | CCN(C(C)=O)c1cc([N+](=O)[O-])ccc1Br | 15.18 | < 6 | Non-Toxic | 12600 | > 80 | > 80 | > 80 | – | – | – | – | – | – | – | – | –
2 | O=C(NC1CCCC(NC(=O)c2ccc([N+](=O)[O-])cc2)C1)c1ccc([N+](=O)[O-])cc1 (centres undefined) | – | < 120 | Non-Toxic | 30.5 | > 80 | > 80 | 51 to 80 | 19.4 to 20.6 | 19.4 to 20.1 | < 15.6 | Soluble | – | – | – | – | –
3 | O=C(Nc1ccc(NC(=O)c2ccc([N+](=O)[O-])cc2)cc1)c1ccc([N+](=O)[O-])cc1 | 16.61 | – | – | – | 51 to 80 | > 80 | > 80 | – | – | – | Soluble | – | – | – | – | –
4 | O=C(c1ccc([N+](=O)[O-])cc1)N1CCN(C(=O)c2ccc([N+](=O)[O-])cc2)CC1 | 17.28 | – | Non-Toxic | 18 | > 80 | > 80 | 51 to 80 | – | – | < 85.2 | Soluble | 17.6 | – | – | – | –
5 | CCCCN(CCCC)c1c([N+](=O)[O-])cc(C(=O)Nc2ccc(Cl)cc2)cc1[N+](=O)[O-] | – | – | – | – | < 50 | < 50 | < 50 | – | – | – | – | – | 11.6 | 20.12 | 34.2 | < 144
6 | O=C(NC1CCCCC1NC(=O)c1ccc([N+](=O)[O-])cc1)c1ccc([N+](=O)[O-])cc1 (centres undefined) | 20.91 | < 31.2 | Non-Toxic | 15.5 | > 80 | > 80 | > 80 | – | – | < 108 | Soluble | 20.85 | – | – | – | –
7 | CCCCN(CCCC)c1c([N+](=O)[O-])cc(C(=O)Nc2ccc([N+](=O)[O-])cc2)cc1[N+](=O)[O-] | – | – | – | – | < 50 | < 50 | < 50 | – | – | – | – | – | 30.9 | 26.5 | 31.96 | < 93.6
8 | O=C(Nc1cccc(NC(=O)c2ccc([N+](=O)[O-])cc2)c1)c1ccc([N+](=O)[O-])cc1 | 21.88 | – | Non-Toxic | 33.4 | > 80 | > 80 | > 80 | – | – | – | Soluble | 21.98 | – | – | – | –
9 | O=C(Nc1ccccc1NC(=O)c1ccc([N+](=O)[O-])cc1)c1ccc([N+](=O)[O-])cc1 | 21.38 | – | Non-Toxic | 14.3 | > 80 | > 80 | > 80 | – | – | < 192 | Soluble | 22.08 | – | – | – | –
10 | O=C(NCCCCNC(=O)c1ccc([N+](=O)[O-])cc1)c1ccc([N+](=O)[O-])cc1 | 19.02 | – | Non-Toxic | 36.8 | > 80 | > 80 | > 80 | – | – | – | Soluble | – | – | – | – | –
11 | O=C(NCCNC(=O)c1ccc([N+](=O)[O-])cc1)c1ccc([N+](=O)[O-])cc1 | 18.65 | < 72 | Non-Toxic | 31.1 | 51 to 80 | > 80 | > 80 | – | – | < 152 | Soluble | 17.86 | – | – | – | –
12 | CN(C)c1c([N+](=O)[O-])cc(C(=O)Nc2ccc(Cl)cc2)cc1[N+](=O)[O-] | – | – | – | – | < 50 | 51 to 80 | < 50 | – | – | – | – | – | 120 | 19.22 | 25.86 | < 189
13 | NC(=O)c1cc(N2CC2)c([N+](=O)[O-])cc1[N+](=O)[O-] [TRETAZICAR] | – | – | Non-Toxic | – | – | – | – | – | – | – | – | – | – | – | – | –
14 | CC(=O)Nc1cc([N+](=O)[O-])ccc1Br | 13.88 | < 12 | Non-Toxic | 10200 | > 80 | > 80 | > 80 | – | – | – | – | – | – | – | – | –
